In ChEMBL document CHEMBL2429734, “Expedient Synthesis of SMAMPs via Click Chemistry” (ACS Med Chem Lett, 2013):

Columns and labels:
[1] = Hemolytic activity in human RBC assessed as release of hamoglobin after 1 hr; type: ADME, cell-based, Erythrocyte; details: for HC50 at 1 h: human red blood cells
How it was run: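 Lysis of human erythrocytes measured. HC50 was taken as the lowest concentration causing 50% lysis of the red blood cells.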

Escherichia coli [2] = assay: Antibacterial activity against Escherichia coli ATCC 25922 assessed as growth inhibition incubated for 30 mins prior to inoculation measured after 18 hrs by broth microdilution method in presence of 40% mouse serum; type: functional
How it was run: (§1)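 Hancock-modified CLSI microbroth dilution MIC run in the presence of 40% mouse serum against S. aureus ATCC 27660 or E. coli ATCC 25922. 40% was the highest serum level used because bacterial growth was impaired at higher percentages.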

Staphylococcus aureus [3] = assay: Antibacterial activity against Staphylococcus aureus ATCC 27660 assessed as growth inhibition incubated for 30 mins prior to inoculation measured after 18 hrs by broth microdilution method in presence of 40% mouse serum; type: functional; how it was run: as §1
Escherichia coli [4] = assay: Antibacterial activity against Escherichia coli ATCC 25922 assessed as growth inhibition after 18 hrs by broth microdilution method in absence of 40% mouse serum; type: functional; details: ATCC 25922, 18 h
How it was run: (§2)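 MIC determined by Hancock's method for cationic antimicrobial peptides, a slight modification of the CLSI microbroth dilution method, run in medium without mouse serum. Strains were S. aureus ATCC 27660, E. coli ATCC 25922, E. faecalis ATCC 29212, P. aeruginosa ATCC 10145 and K. pneumoniae ATCC 13883.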

Enterococcus faecalis = assay: Antibacterial activity against Enterococcus faecalis ATCC 29212 assessed as growth inhibition after 18 hrs by broth microdilution method in absence of 40% mouse serum; type: functional; details: ATCC 29212, 18 h; how it was run: as §2
Pseudomonas aeruginosa = assay: Antibacterial activity against Pseudomonas aeruginosa ATCC 10145 assessed as growth inhibition after 18 hrs by broth microdilution method in absence of 40% mouse serum; type: functional; details: ATCC 10145, 18 h; how it was run: as §2
Staphylococcus aureus [5] = assay: Antibacterial activity against Staphylococcus aureus ATCC 27660 assessed as growth inhibition after 18 hrs by broth microdilution method in absence of 40% mouse serum; type: functional; details: ATCC 27660, 18 h; how it was run: as §2
Klebsiella pneumoniae = assay: Antibacterial activity against Klebsiella pneumoniae ATCC 13883 assessed as growth inhibition after 18 hrs by broth microdilution method in absence of 40% mouse serum; type: functional; details: ATCC 13883, 18 h; how it was run: as §2
[6] = Ratio of compound HC50 to pexiganan HC50 for human RBC; type: ADME, cell-based; details: erythrocyte
[7] = Selectivity ratio of HC50 for human RBC to MIC for Staphylococcus aureus ATCC 27660; type: functional
[8] = Selectivity ratio of HC50 for human RBC to MIC for Escherichia coli ATCC 25922; type: functional

MIC (Escherichia coli [2]) [µg/mL]	MIC (Staphylococcus aureus [3]) [µg/mL]	MIC (Escherichia coli [4]) [µg/mL]	MIC (Enterococcus faecalis) [µg/mL]	MIC (Pseudomonas aeruginosa) [µg/mL]	MIC (Staphylococcus aureus [5]) [µg/mL]	MIC (Klebsiella pneumoniae) [µg/mL]	Ratio [6]	Compound	HC50 ([1]; erythrocyte, 1 h) [µg/mL]	HC50 at 1 h [1] [µg/mL]	Selectivity ratio [7]	Selectivity ratio [8]
								PEXIGANAN ACETATE	120			
12.5	3.13							NCCCOc1cc(C#Cc2ccc3ccc(C#Cc4cc(OCCCN)cc(OCCCN)c4)cc3c2)cc(OCCCN)c1.O=C(O)C(F)(F)F.O=C(O)C(F)(F)F.O=C(O)C(F)(F)F.O=C(O)C(F)(F)F		3.4		
25	12.5	25	25	25	50	> 50		NCCCOc1cccc(-n2cc(-c3cccc(-c4cn(-c5cccc(OCCCN)c5)nn4)c3)nn2)c1.O=C(O)C(F)(F)F.O=C(O)C(F)(F)F				
6.25	0.39	> 50		50	12.5	> 50	10	NCCCOc1ccc(-n2cc(-c3cccc(-c4cn(-c5ccc(OCCCN)c(OCCCN)c5)nn4)c3)nn2)cc1OCCCN.O=C(O)C(F)(F)F.O=C(O)C(F)(F)F.O=C(O)C(F)(F)F.O=C(O)C(F)(F)F		> 1000	> 2500	> 160
3.13	0.19	> 50	25	50	25	50		NCCCOc1ccc(-n2cc(-c3ccc4ccc(-c5cn(-c6ccc(OCCCN)c(OCCCN)c6)nn5)cc4c3)nn2)cc1OCCCN.O=C(O)C(F)(F)F.O=C(O)C(F)(F)F.O=C(O)C(F)(F)F.O=C(O)C(F)(F)F		81		
25	0.39	50	25	50	12.5	> 50		NCCCOc1ccc(-n2cc(-c3ccc4ccc(-c5cn(-c6cc(OCCCN)c(OCCCN)c(OCCCN)c6)nn5)cc4c3)nn2)cc1OCCCN.O=C(O)C(F)(F)F.O=C(O)C(F)(F)F.O=C(O)C(F)(F)F.O=C(O)C(F)(F)F.O=C(O)C(F)(F)F		94		
> 50	12.5	> 50	50	> 50	> 50	> 50		NCCCOc1cccc(-n2cc(-c3ccc4ccc(-c5cn(-c6cccc(OCCCN)c6)nn5)cc4c3)nn2)c1.O=C(O)C(F)(F)F.O=C(O)C(F)(F)F				
25	1.56							NCCCOc1cc(OCCCN)cc(-c2ccc3ccc(-c4cc(OCCCN)cc(OCCCN)c4)cc3c2)c1.O=C(O)C(F)(F)F.O=C(O)C(F)(F)F.O=C(O)C(F)(F)F.O=C(O)C(F)(F)F		194		
25	0.19	25	50	12.5	12.5	> 50		NCCCOc1cc(-n2cc(-c3ccc4ccc(-c5cn(-c6cc(OCCCN)c(OCCCN)c(OCCCN)c6)nn5)cc4c3)nn2)cc(OCCCN)c1OCCCN.O=C(O)C(F)(F)F.O=C(O)C(F)(F)F.O=C(O)C(F)(F)F.O=C(O)C(F)(F)F.O=C(O)C(F)(F)F.O=C(O)C(F)(F)F		828		
12.5	0.39	> 50	50	25	25	> 50		NCCCOc1cc(OCCCN)cc(-n2cc(-c3ccc4c(ccc5cc(-c6cn(-c7cc(OCCCN)cc(OCCCN)c7)nn6)ccc54)c3)nn2)c1.O=C(O)C(F)(F)F.O=C(O)C(F)(F)F.O=C(O)C(F)(F)F.O=C(O)C(F)(F)F		109		
6.25	0.39	> 50	25	> 50	12.5	50		NCCCOc1cc(OCCCN)cc(-n2cc(-c3ccc4ccc(-c5cn(-c6cc(OCCCN)cc(OCCCN)c6)nn5)cc4c3)nn2)c1.O=C(O)C(F)(F)F.O=C(O)C(F)(F)F.O=C(O)C(F)(F)F.O=C(O)C(F)(F)F		693		
